Read-outs that look alike come from different tables or passages of the source. One block for each molecule: values may come before it. Peptide text beside a SMILES is read from it.
Assays:
WDR5 = WDR5 (Homo sapiens, UniProt P61964); assay: Fluorescence-polarization; format: binding; conditions: for decrease in binding affinity to WDR5 (times) compared to ARA (Ac-ARA-NH2) / improvement in binding affinity to WDR5 (times more potent) compared to ARA (Ac-ARA-NH2): relative to ARA peptide; for weakening of binding to WDR5 (times) compared to Val and Abu at Ala1: relative to Val and Abu
[1] = target: MLL1 core complex (MLL1/WDR5/RbBP5/ASH2L) (Homo sapiens, UniProt P61964); assay: In vitro H3K4 histone methyltransferase; format: biochemical; conditions: for inhibition of MLL1 HMT activity, result in words: up to 400 μM
HoxA9 = assay: qRT-PCR analysis of HoxA9 expression in MLL1-AF9 transduced bone marrow cells; format: cell-based; conditions: 96 h, MLL1-AF9 transduced murine cells
How it was run: (§1)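 Murine bone marrow cells transduced with MLL1-AF9 were exposed for 96 h to test compound (25 or 50 μM), a control compound (50 μM) or mock, all at 0.2% final DMSO. Total RNA was extracted (Trizol plus column kit) and cDNA made by random priming. SYBR real-time PCR used gene-specific primers for HoxA9, Meis1 and GAPDH. Expression is relative to mock after normalizing to GAPDH or total input RNA; unpaired t test versus mock.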

Meis-1 = assay: qRT-PCR analysis of Meis-1 expression in MLL1-AF9 transduced bone marrow cells; format: cell-based; conditions: 50 μM, 96 h, MLL1-AF9 transduced murine cells
How it was run: as §1

GAPDH = assay: qRT-PCR analysis of GAPDH; format: cell-based; conditions: 96 h, MLL1-AF9 transduced murine cells
How it was run: as §1

MV4;11 cells [2] = assay: Cell growth, CellTiter-Glo Luminescent Cell Viability Assay; format: cell-based; conditions: 7 days
How it was run: (§2)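 Cells grown in RPMI 1640 with 10% FBS and penicillin-streptomycin at 37 °C, 5% CO2. Seeded at 5 × 10^5 cells per well and exposed to test compound or 0.2% DMSO vehicle for 7 days. Medium was changed and compound resupplied every 2 days. CellTiter-Glo reagent added, 2 min shaking to lyse, 10 min at room temperature, then luminescence read.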

KOPN8 cells = assay: as above; format: cell-based; conditions: 7 days
How it was run: as §2

K562 cells [3] = assay: as above; format: cell-based; conditions: 7 days
How it was run: as §2

MV4;11 cells [4] = assay: Annexin V-propidium iodide apoptosis assay; format: cell-based; conditions: MV4;11, 50 μM, 96 h
K562 cells [5] = assay: Annexin V-propidium iodide apoptosis assay; format: cell-based; conditions: K562, up to 50 μM, 96 h

- decrease in binding affinity to WDR5 (times) compared to ARA (Ac-ARA-NH2) (WDR5): > 100
- inhibition of MLL1 HMT activity, result in words [1]: fail to inhibit the MLL1 HMT activity
Compound: CC(=O)NCC(=O)N[C@@H](CCCNC(=N)N)C(=O)N[C@@H](C)C(N)=O [Compound 1a] (Ac-Gly-Arg-Ala-NH2)

- decrease in binding affinity to WDR5 (times) compared to ARA (Ac-ARA-NH2) (WDR5): 3
Compound: CC(=O)N[C@@H](CS)C(=O)N[C@@H](CCCNC(=N)N)C(=O)N[C@@H](C)C(N)=O [Compound 1d] (Ac-Cys-Arg-Ala-NH2)

- reduction of binding affinity to WDR5 (fold) compared to 3b (WDR5; relative to 3b): 3
- improvement in binding affinity to WDR5 (times more potent) compared to ARA (Ac-ARA-NH2) (WDR5): 5
Compound: CC(=O)N[C@@H](C)C(=O)N[C@@H](CCCNC(=N)N)C(=O)N[C@H](C(N)=O)[C@@H](C)O [Compound 3i] (Ac-Ala-Arg-Thr-NH2)

- IC50 (WDR5): > 300 µM
- Ki (WDR5): > 65 µM
- binding to WDR5, result in words (WDR5; FP-based competitive binding): complete loss of binding
Compound: CC(=O)N[C@@H](C)C(=O)N[C@@H](CCCN)C(=O)N[C@@H](C)C(N)=O [Compound 2b]

- decrease in binding affinity to WDR5 (times) compared to ARA (Ac-ARA-NH2) (WDR5): > 100
Compound: CC(=O)N[C@@H](C)C(=O)N[C@@H](CCCNC(=N)N)C(=O)N[C@@H](CCC(=O)O)C(N)=O [Compound 3j] (Ac-Ala-Arg-Glu-NH2)

- IC50 [1]: 141 ± 52 µM
Compound: CC(=O)N[C@@H](C)C(=O)N[C@@H](CCCNC(=N)N)C(=O)N[C@@H](C)C(N)=O [ARA, Ac-ARA-NH2] (Ac-Ala-Arg-Ala-NH2)

- improvement in binding affinity to WDR5 (times more potent) compared to ARA (Ac-ARA-NH2) (WDR5): 2
Compound: CC[C@H](NC(C)=O)C(=O)N[C@@H](CCCNC(=N)N)C(=O)N[C@@H](C)C(N)=O [Compound 1b]

Compound: CCC(CC)(NC(=O)C(C)C)C(=O)N[C@@H](CCCN=C(N)N)C(=O)NC1(C(=O)NC(c2ccc(F)cc2)c2ccc(F)cc2)CCCC1 [MM-102]
- improvement in binding affinity to WDR5 (times more potent) compared to ARA (Ac-ARA-NH2) (WDR5): > 200
- reduction in HoxA9 gene expression compared with Mock (HoxA9; 25 μM): Approximately 50%
- reduction in HoxA9 gene expression compared with Mock (HoxA9; 50 μM): ~70%
- decrease in Meis-1 expression (Meis-1): 40%
- effect on expression of GAPDH, in words (GAPDH): did not affect the expression of GAPDH
- cell growth inhibition, in words (MV4;11 cells [2]; MV4;11, 75 μM): completely inhibits cell growth
- IC50 (MV4;11 cells [2]; read-out: cell growth inhibition IC50, MV4;11 (MLL1-AF4)): 25 µM
- cell growth inhibition, in words (KOPN8 cells; KOPN8, 75 μM): completely inhibits cell growth
- IC50 (KOPN8 cells; read-out: cell growth inhibition IC50, KOPN8 (MLL1-ENL)): 25 µM
- effect on cell growth, in words (K562 cells [3]; K562 (BCR-ABL, no MLL1 fusion), up to 50 μM): no effect
- effect on cell growth, in words (K562 cells [3]; K562, 75 μM): minimal effect
- cells undergoing cell death (MV4;11 cells [4]): > 75%
- cells undergoing cell death (K562 cells [5]): < 10%

- decrease in binding affinity to WDR5 (times) compared to ARA (Ac-ARA-NH2) (WDR5): 3–6
Compound: CC(=O)N[C@@H](Cc1c[nH]cn1)C(=O)N[C@@H](CCCNC(=N)N)C(=O)N[C@@H](C)C(N)=O [Compound 1g] (Ac-His-Arg-Ala-NH2)

- improvement in binding affinity to WDR5 (times more potent) compared to ARA (Ac-ARA-NH2) (WDR5): 20
Compound: CC[C@H](NC(=O)[C@H](CCCNC(=N)N)NC(=O)[C@H](C)NC(C)=O)C(N)=O [Compound 3b]

- decrease in binding affinity to WDR5 (times) compared to ARA (Ac-ARA-NH2) (WDR5): 3–6
- inhibition of MLL1 HMT activity, result in words [1]: fail to inhibit the MLL1 HMT activity
Compound: CC(=O)N[C@@H](Cc1ccccc1)C(=O)N[C@@H](CCCNC(=N)N)C(=O)N[C@@H](C)C(N)=O [Compound 1h] (Ac-Phe-Arg-Ala-NH2)

- decrease in binding affinity to WDR5 (times) compared to ARA (Ac-ARA-NH2) (WDR5): 5
- weakening of binding to WDR5 (times) compared to Val and Abu at Ala1 (WDR5): approximately 10
Compound: CC(=O)N[C@@H](CO)C(=O)N[C@@H](CCCNC(=N)N)C(=O)N[C@@H](C)C(N)=O [Compound 1i] (Ac-Ser-Arg-Ala-NH2)

- decrease in binding affinity to WDR5 (times) compared to ARA (Ac-ARA-NH2) (WDR5): > 10
Compound: CC(=O)N[C@@H](C)C(=O)N[C@@H](CCCNC(=N)N)C(=O)NCC(N)=O [Compound 3a] (Ac-Ala-Arg-Gly-NH2)

- IC50 (WDR5): > 300 µM
- Ki (WDR5): > 65 µM
- binding to WDR5, result in words (WDR5; FP-based competitive binding): inactive
Compound: CC(=O)N[C@@H](C)C(=O)N[C@@H](CCCCN)C(=O)N[C@@H](C)C(N)=O [Compound 2c] (Ac-Ala-Lys-Ala-NH2)

- improvement in binding affinity to WDR5 (times more potent) compared to ARA (Ac-ARA-NH2) (WDR5): 2
Compound: CC(=O)N[C@H](C(=O)N[C@@H](CCCNC(=N)N)C(=O)N[C@@H](C)C(N)=O)C(C)C [Compound 1c] (Ac-Val-Arg-Ala-NH2)

- decrease in binding affinity to WDR5 (times) compared to ARA (Ac-ARA-NH2) (WDR5): 5
- weakening of binding to WDR5 (times) compared to Val and Abu at Ala1 (WDR5): approximately 10
Compound: CC(=O)N[C@H](C(=O)N[C@@H](CCCNC(=N)N)C(=O)N[C@@H](C)C(N)=O)[C@@H](C)O [Compound 1j] (Ac-Thr-Arg-Ala-NH2)

- improvement in binding affinity to WDR5 (times more potent) compared to ARA (Ac-ARA-NH2) (WDR5): 5
Compound: CC(=O)N[C@@H](C)C(=O)N[C@@H](CCCNC(=N)N)C(=O)N[C@H](C(N)=O)C(C)C [Compound 3c] (Ac-Ala-Arg-Val-NH2)

- decrease in binding affinity to WDR5 (times) compared to ARA (Ac-ARA-NH2) (WDR5): 3
Compound: CC(=O)N[C@@H](C)C(=O)N[C@@H](CCCNC(=N)N)C(=O)N[C@@H](CO)C(N)=O [Compound 3h] (Ac-Ala-Arg-Ser-NH2)

- Ki (WDR5; read-out: Ki ± SD, binding affinity to WDR5, FP-based competitive binding): < 0.001 µM
Compound: CCC(CC)(NC(=O)C(C)C)C(=O)N[C@@H](CCCNC(=N)N)C(=O)NC1(C(=O)NC(c2ccc(Cl)cc2)c2ccc(Cl)cc2)CCCC1 [MM-103]

- decrease in binding affinity to WDR5 (times less potent) compared to 3c (WDR5; relative to 3c): 15
Compound: CC(=O)N[C@H](C(=O)N[C@@H](CCCNC(=N)N)C(=O)N[C@H](C(N)=O)C(C)C)C1CCCC1 [Compound 4i]

- IC50 (WDR5): > 300 µM
- Ki (WDR5): > 65 µM
- binding to WDR5, result in words (WDR5; FP-based competitive binding): complete loss of binding
Compound: CCCC[C@H](NC(=O)[C@H](C)NC(C)=O)C(=O)N[C@@H](C)C(N)=O [Compound 2a]

- binding to WDR5, result in words (WDR5; FP-based competitive binding): fails to bind to WDR5
- inhibition of MLL1 HMT activity, result in words [1]: fail to inhibit the MLL1 HMT activity
Compound: CC(=O)N[C@@H](C)C(=O)N[C@@H](CCCNC(N)=O)C(=O)N[C@@H](C)C(N)=O [Compound 2d]

- decrease in binding affinity to WDR5 (times less potent) compared to 3c (WDR5; relative to 3c): 50
Compound: CC(=O)N[C@H](C(=O)N[C@@H](CCCNC(=N)N)C(=O)N[C@H](C(N)=O)C(C)C)c1ccccc1 [Compound 4j]

- times more potent than 3c in binding to WDR5 (WDR5; relative to 3c): 5
Compound: CCC(CC)(NC(C)=O)C(=O)N[C@@H](CCCNC(=N)N)C(=O)N[C@H](C(N)=O)C(C)C [Compound 4f]

Source: paper PMC5180416 (Journal of the American Chemical Society, 2012)
